Measured values from ChEMBL document CHEMBL1148707, “Inhibition of the bacterial heme oxygenases from Pseudomonas aeruginosa and Neisseria meningitidis: novel antimicrobial targets” (J Med Chem, 2007).
Calls of active or inactive are those of the source. The calls are words filed in the database; no cut-off is given here.

What was measured:
[1] = test system: Pseudomonas aeruginosa; assay: Growth inhibition of Pseudomonas aeruginosa MPA01 at <250 uM; format: functional, organism-based
Method in brief: (§1)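 MPA01 grown 8 h at 37 °C, then diluted to OD600 0.05 in iron-restricted succinate minimal medium pH 7.0 with heme as iron source. Compound added from DMSO at 10-1500 µM. Incubated 10 h at 37 °C with aeration in 96-well format, then OD600 read.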

[2] = Binding affinity to Neisseria meningitidis heme oxygenase
Method in brief: (§2)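 Fluorescence titration of purified apoprotein (1 µM; residual biliverdin removed by chromatofocusing) in 20 mM Tris-HCl pH 7.5. Compound added at 0.05-500 µM from DMSO stock. Mean of three experiments.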

[3] = test system: Neisseria meningitidis; assay: Inhibition of Neisseria meningitidis heme oxygenase-mediated biliveridin production in Escherichia coli BL21 at 1500 uM
Method in brief: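 E. coli BL21(DE3) with leaky nm-HO expression grown overnight (16 h) in LB with 100 µg/mL ampicillin, with or without 1500 µM compound, no iron restriction. Cells lysed with 50 µM β/δ-biliverdin added as internal standard. Biliverdin extracted into chloroform, converted to dimethyl esters, analysed by HPLC. α-Biliverdin peak integrated against the standard.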

[4] = target: T1, Heme oxygenase (Pseudomonas aeruginosa, UniProt O69002); assay: Binding affinity to Pseudomonas aeruginosa heme oxygenase; method in brief: as §2
T1 sequence (O69002 whole entry): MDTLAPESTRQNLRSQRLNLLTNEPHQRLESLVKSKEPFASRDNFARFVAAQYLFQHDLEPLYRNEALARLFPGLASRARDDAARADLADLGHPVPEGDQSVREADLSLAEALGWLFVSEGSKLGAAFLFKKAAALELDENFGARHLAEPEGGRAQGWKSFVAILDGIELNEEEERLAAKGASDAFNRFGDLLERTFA

[5] = test system: Pseudomonas aeruginosa; assay: Growth inhibition of Pseudomonas aeruginosa MPA01 in presence of haemoglobin; format: functional; set-up: scale not given: the % may be the effect or the level left
Method in brief: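 MPA01 diluted to OD600 0.05 in succinate minimal medium pH 7.0 with 25 µM hemoglobin as sole iron source, with or without compound (DMSO). 10 h endpoint OD600 at 0-1500 µM, or hourly OD600 over 12 h at 500 µM, 37 °C with aeration. Compared with 40 µM Fe(III) pyoverdine cultures. Mean of three experiments.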

[6] = test system: Pseudomonas aeruginosa; assay: Growth inhibition of Pseudomonas aeruginosa MPA01 at >250 uM; format: functional, organism-based; method in brief: as §1

## O=C1C(O)=C/C(=N\c2ccccc2O)c2ccccc21
[1]
  Activity: inactive
[2]
  Kd: 28.8 µM
[3]
  Activity: inactive
[4]
  Kd: 72.8 µM

## CN(C)c1ccc(/C=N/NC(=N)N)cc1
[1]
  Activity: inactive
[2]
  Kd: 22.9 µM
[3]
  Activity: Active

## O=C(Nc1ccc(-c2cn3ccccc3n2)cc1)c1ccccc1[N+](=O)[O-]
[1]
  Activity: inactive
[2]
  Kd: 20.9 µM
[3]
  Activity: Active
[4]
  Kd: 6.1 µM

## N=C(N/N=C\c1cccnc1)N/N=C\c1cccnc1
[1]
  Activity: inactive
[2]
  Kd: 12.2 µM
[3]
  Activity: Active

## O=C(O)/C=C/C(=O)Nc1ccc(Nc2ccccc2)cc1
[5]
  Activity: 40%
[1]
  Activity: inactive
[2]
  Kd: 15.6 µM
[3]
  Activity: Active
[6]
  Activity: Active
[4]
  Kd: 20.1 µM

## O=C(Cc1ccc(Cl)cc1)N/N=C/c1c[nH]c2ccccc12
[5]
  Activity: 40%
[1]
  Activity: inactive
[2]
  Kd: 14.1 µM
[3]
  Activity: Active
[6]
  Activity: Active

## O=C(NNC(=O)c1ccncc1)c1ccncc1
[1]
  Activity: inactive
[3]
  Activity: inactive
